# Experimental data taken from ChEMBL document CHEMBL1155468, “Syntheses and evaluation of anticonvulsant profile and teratogenicity of novel amide derivatives of branched aliphatic carboxylic acids with 4-aminobenzensulfonamide” (J Med Chem, 2010).
# Active and inactive are the calls of the source. The rule behind the calls is not given here.
# Experiments:
# [1] = test system: Mus musculus; test: Neurotoxicity in CF1 albino mouse assessed as motor impairment at 30 mg/kg, ip after 4 hrs; format: toxicity, organism-based; design: dose 30 mg/kg, route intraperitoneal; conditions: in vivo
# [2] = test system: Mus musculus; test: Anticonvulsant activity in CF1 albino mouse assessed as inhibition of maximal electroshock-induced seizures at 30 mg/kg, ip after 4 hrs; format: functional, organism-based; design: dose 30 mg/kg
# Procedure, shortened: (§1)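 Test compounds suspended in 0.5% methylcellulose and given ip to adult male CF no. 1 albino mice (18-25 g) at 0.01 mL/g body weight before maximal electroshock challenge.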
# [3] = test system: Mus musculus; test: Anticonvulsant activity in CF1 albino mouse assessed as inhibition of subcutaneous pentylenetetrazole-induced seizures at 300 mg/kg, ip after 0.5 hrs; format: functional, organism-based; design: dose 300 mg/kg
# Procedure, shortened: (§2)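 Adult male CF no. 1 albino mice (18-25 g) dosed ip with compound suspended in 0.5% methylcellulose (0.01 mL/g). Convulsant: pentylenetetrazol dissolved in 0.9% saline as a 0.85% solution for mice, given subcutaneously.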
# [4] = test system: Rattus norvegicus; test: Anticonvulsant activity in Sprague-Dawley rat assessed as inhibition of maximal electroshock-induced seizures at 30 mg/kg, po after 15 mins
# [5] = test system: Mus musculus; test: Anticonvulsant activity in CF1 albino mouse assessed as inhibition of subcutaneous pentylenetetrazole-induced seizures at 300 mg/kg, ip after 4 hrs; format: functional, organism-based; design: dose 300 mg/kg; procedure, shortened: as §2
# [6] = test system: Rattus norvegicus; test: Anticonvulsant activity in Sprague-Dawley rat assessed as inhibition of maximal electroshock-induced seizures at 30 mg/kg, po after 30 mins
# [7] = test system: Mus musculus; test: Teratogenic effect in SWV mouse assessed as resorptions at 141 mg/kg, ip administered on morning of day 8 of gestation; format: toxicity, organism-based; design: dose 141 mg/kg, route intraperitoneal; conditions: in vivo
# Procedure, shortened: (§3)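 SWV inbred mice: two-month-old nulligravid females mated overnight with males and checked for vaginal plugs next morning; gestation onset taken as 10 p.m. the previous night. On gestation day 8.5 each dam got one ip injection, 0.55–2.7 mmol/kg, in 25% aqueous Cremophor EL (vehicle controls dosed alike), 10 μL/g body weight. Litters and implants tallied; resorptions and live fetuses reported as counts with percentages.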
# [8] = test system: Mus musculus; test: Teratogenic effect in SWV mouse assessed as live fetuses at 141 mg/kg, ip administered on morning of day 8 of gestation; format: toxicity, organism-based; design: dose 141 mg/kg, route intraperitoneal; conditions: in vivo
# Procedure, shortened: (§4)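 Two-month-old nulligravid SWV females were mated overnight and checked for vaginal plugs the next morning; gestation onset was set at 10 p.m. the previous night. On gestation day 8.5, each dam received a single ip injection (0.55-2.7 mmol/kg range) or vehicle (25% aqueous Cremophor EL) at 10 μL/g body weight. Litters were scored for implants, resorptions, live and dead fetuses, and fetuses with neural tube defects.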
# [9] = test system: Mus musculus; test: Anticonvulsant activity in CF1 albino mouse assessed as inhibition of subcutaneous pentylenetetrazole-induced seizures at 30 mg/kg, ip after 4 hrs; format: functional, organism-based; design: dose 30 mg/kg; procedure, shortened: as §2
# [10] = test system: Mus musculus; test: Anticonvulsant activity in CF1 albino mouse assessed as inhibition of maximal electroshock-induced seizures at 30 mg/kg, ip after 0.5 hrs; format: functional, organism-based; design: dose 30 mg/kg; procedure, shortened: as §1
# [11] = test system: Mus musculus; test: Anticonvulsant activity in CF1 albino mouse assessed as inhibition of maximal electroshock-induced seizures at 300 mg/kg, ip after 0.5 hrs; format: functional, organism-based; design: dose 300 mg/kg; procedure, shortened: as §1
# [12] = test system: Mus musculus; test: Anticonvulsant activity in CF1 albino mouse assessed as inhibition of subcutaneous pentylenetetrazole-induced seizures at 100 mg/kg, ip after 0.5 hrs; format: functional, organism-based; design: dose 100 mg/kg; procedure, shortened: as §2
# [13] = test system: Mus musculus; test: Anticonvulsant activity in CF1 albino mouse assessed as inhibition of maximal electroshock-induced seizures at 300 mg/kg, ip after 4 hrs; format: functional, organism-based; design: dose 300 mg/kg; procedure, shortened: as §1
# [14] = test system: Rattus norvegicus; test: Anticonvulsant activity in po dosed rat assessed as inhibition of maximal electroshock-induced seizures
# [15] = test system: Mus musculus; test: Teratogenic effect in SWV mouse assessed as fetuses with neural tube deffects at 282 mg/kg, ip administered on morning of day 8 of gestation; format: toxicity, organism-based; design: dose 282 mg/kg, route intraperitoneal; conditions: in vivo; procedure, shortened: as §4
# [16] = test system: Mus musculus; test: Neurotoxicity in CF1 albino mouse assessed as motor impairment at 300 mg/kg, ip after 4 hrs; format: toxicity, organism-based; design: dose 300 mg/kg, route intraperitoneal; conditions: in vivo
# [17] = test system: Mus musculus; test: Neurotoxicity in CF1 albino mouse assessed as motor impairment at 30 mg/kg, ip after 0.5 hrs; format: toxicity, organism-based; design: dose 30 mg/kg, route intraperitoneal; conditions: in vivo
# [18] = test system: Mus musculus; test: Anticonvulsant activity in CF1 albino mouse assessed as inhibition of subcutaneous pentylenetetrazole-induced seizures at 100 mg/kg, ip after 4 hrs; format: functional, organism-based; design: dose 100 mg/kg; procedure, shortened: as §2
# [19] = test system: Mus musculus; test: Teratogenic effect in SWV mouse assessed as resorptions at 282 mg/kg, ip administered on morning of day 8 of gestation; format: toxicity, organism-based; design: dose 282 mg/kg, route intraperitoneal; conditions: in vivo; procedure, shortened: as §3
# [20] = test system: Mus musculus; test: Teratogenic effect in SWV mouse assessed as live fetuses at 282 mg/kg, ip administered on morning of day 8 of gestation; format: toxicity, organism-based; design: dose 282 mg/kg, route intraperitoneal; conditions: in vivo; procedure, shortened: as §4
# [21] = test system: Rattus norvegicus; test: Anticonvulsant activity in Sprague-Dawley rat assessed as inhibition of maximal electroshock-induced seizures at 30 mg/kg, po after 4 hrs
# [22] = test system: Mus musculus; test: Teratogenic effect in SWV mouse assessed as fetuses with neural tube deffects at 141 mg/kg, ip administered on morning of day 8 of gestation; format: toxicity, organism-based; design: dose 141 mg/kg, route intraperitoneal; conditions: in vivo; procedure, shortened: as §4
# [23] = test system: Mus musculus; test: Anticonvulsant activity in CF1 albino mouse assessed as inhibition of subcutaneous pentylenetetrazole-induced seizures at 30 mg/kg, ip after 0.5 hrs; format: functional, organism-based; design: dose 30 mg/kg; procedure, shortened: as §2
# [24] = test system: Mus musculus; test: Neurotoxicity in CF1 albino mouse assessed as motor impairment at 100 mg/kg, ip after 4 hrs; format: toxicity, organism-based; design: dose 100 mg/kg, route intraperitoneal; conditions: in vivo
# [25] = test system: Mus musculus; test: Anticonvulsant activity in CF1 albino mouse assessed as inhibition of maximal electroshock-induced seizures at 100 mg/kg, ip after 4 hrs; format: functional, organism-based; design: dose 100 mg/kg; procedure, shortened: as §1
# [26] = test system: Mus musculus; test: Anticonvulsant activity in CF1 albino mouse assessed as inhibition of maximal electroshock-induced seizures at 100 mg/kg, ip after 0.5 hrs; format: functional, organism-based; design: dose 100 mg/kg; procedure, shortened: as §1
# [27] = test system: Mus musculus; test: Teratogenic effect in SWV mouse assessed as fetuses with neural tube deffects at 279 mg/kg, ip administered on morning of day 8 of gestation; format: toxicity, organism-based; design: dose 279 mg/kg, route intraperitoneal; conditions: in vivo; procedure, shortened: as §4
# [28] = test system: Rattus norvegicus; test: Anticonvulsant activity in Sprague-Dawley rat assessed as inhibition of maximal electroshock-induced seizures at 30 mg/kg, po after 1 hr
# [29] = test system: Rattus norvegicus; test: Neurotoxicity in Sprague-Dawley rat assessed as motor impairment at 30 mg/kg, po after 0.25 to 4 hrs; conditions: in vivo
# [30] = test system: Mus musculus; test: Teratogenic effect in SWV mouse assessed as live fetuses at 279 mg/kg, ip administered on morning of day 8 of gestation; format: toxicity, organism-based; design: dose 279 mg/kg, route intraperitoneal; conditions: in vivo; procedure, shortened: as §4
# [31] = test system: Mus musculus; test: Teratogenic effect in SWV mouse assessed as resorptions at 279 mg/kg, ip administered on morning of day 8 of gestation; format: toxicity, organism-based; design: dose 279 mg/kg, route intraperitoneal; conditions: in vivo; procedure, shortened: as §3
# [32] = test system: Mus musculus; test: Teratogenic effect in SWV mouse assessed as resorptions at 462 mg/kg, ip administered on morning of day 8 of gestation; format: toxicity, organism-based; design: dose 462 mg/kg, route intraperitoneal; conditions: in vivo; procedure, shortened: as §3
# [33] = species on record: Rattus norvegicus; test: Protective index, ratio of TD50 for rat to ED50 for maximal electroshock-induced rat seizure model
# [34] = test system: Mus musculus; test: Teratogenic effect in SWV mouse assessed as live fetuses at 462 mg/kg, ip administered on morning of day 8 of gestation; format: toxicity, organism-based; design: dose 462 mg/kg, route intraperitoneal; conditions: in vivo; procedure, shortened: as §3
# [35] = test system: Rattus norvegicus; test: Anticonvulsant activity in Sprague-Dawley rat assessed as inhibition of maximal electroshock-induced seizures at 30 mg/kg, po after 2 hrs
# [36] = test system: Mus musculus; test: Teratogenic effect in SWV mouse assessed as fetuses with neural tube deffects at 462 mg/kg, ip administered on morning of day 8 of gestation; format: toxicity, organism-based; design: dose 462 mg/kg, route intraperitoneal; conditions: in vivo; procedure, shortened: as §4
SMILES,Activity [1],Activity [2],Activity [3],Activity [5],Activity [7] [%],Activity [8] [%],Activity [9],Activity [10],Activity [11],Activity [12],Activity [13],ED50 [14] [mg/kg],Activity [16],Activity [18],Activity [21],Activity [23],Activity [24],other results
CC(C)(C)C(=O)Nc1ccc(S(N)(=O)=O)cc1,Non-toxic,inactive,inactive,inactive,7.5,93.3,inactive,inactive,Active,inactive,Active,42.2,Non-toxic,inactive,Active,inactive,Non-toxic,Activity [4]: inactive; Activity [6]: inactive; Activity [15]: 2.7%; Activity [17]: Non-toxic; Activity [19]: 8.9%; Activity [20]: 91.1%; Activity [22]: 3.7%
CCC(C)C(=O)Nc1ccc(S(N)(=O)=O)cc1 (stereo not drawn),Non-toxic,Active,inactive,inactive,8.2,91.8,inactive,Active,Active,inactive,Active,7.6,Non-toxic,inactive,Active,inactive,Non-toxic,Activity [25]: Active; Activity [26]: Active; Activity [27]: 4.4%; Activity [28]: Active; Activity [29]: Non-toxic; Activity [30]: 91.2%; Activity [31]: 8.8%; Activity [32]: 49.1%; Ratio TD50/ED50 [33]: >65.7; Activity [34]: 50.9%; Activity [35]: Active; Activity [36]: 25.4%
